In ChEMBL document CHEMBL4513216, “Probing the Open Global Health Chemical Diversity Library for Multistage-Active Starting Points for Next-Generation Antimalarials” (ACS Infect Dis, 2020):

Experiment: Toxicity liver stage against HepG2, at 10uM
Type: cell-based
Parameters: test concentration 10 uM, cell line HepG2-A16-CD81EGFP
Conditions: human, HepG2-A16-CD81EGFP cells; read-out: INHIBITION
Summary of the method: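 Uninfected HepG2-A16-CD81EGFP cells, 3 × 10^3 per well, 1536-well, plated on prespotted compound at 10 μM final, parasite-free screening media added to match infected plates; puromycin 10 μM positive, DMSO 0.5% negative; run in parallel with 48 h PbLuc assay at 37 °C, 5% CO2; viability by CellTiter-Glo luminescence, normalized to controls.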

Row | SMILES | cytotoxicity at 10 µM [%]
1 | Cc1cccc(-c2nc(CN3CCCC3Cn3cc(C)cn3)no2)c1 (centres undefined) | -1.82
2 | CCOCC1CN(C(=O)c2ccoc2)Cc2cnn(C)c21 (centres undefined) | 0.13
3 | Cc1ccc(N2CCC(NC(C)c3ccc(C)o3)CC2)nc1 (centres undefined) | -6.59
4 | CCc1nccn1C1CCCN(C(=O)c2ccn(-c3ccccc3)n2)C1 (centres undefined) | 5.84
5 | Cn1cc(CC(=O)N2CCCC(c3ccn[nH]3)C2)cn1 (centres undefined) | -4.89
6 | O=C(CCO)N[C@H]1CN(CC2CCC2)C[C@@H]1c1ccccc1 | -0.447
7 | Cc1cc(NCCN2CCNC2=O)nc2cc3c(cc12)CCC3 | 2.97
8 | O=C1OCCN1Cc1cccc(F)c1C(F)(F)F | 2.61
9 | COc1ccc2[nH]c3c(N(C)CC4OCCO4)ncnc3c2c1 | 36
10 | O=C(N1CCCC1)N1C[C@@H](OCc2cccnc2)[C@H]2OCCC[C@H]21 | 4.85
11 | Cc1ccc(C(=O)NC2CCN(C(=O)NCc3ccccn3)CC2)o1 | -12.2
12 | Cc1nnc(SCc2cccc(F)c2)n1CC(N)=O | -6.58
13 | CC1N(c2cnn(C)c2)C(=O)COC12CCN(Cc1ccoc1)CC2 (centres undefined) | 0.997
14 | COc1ccc(C(=O)NCC(c2cccn2C)N2CCCC2)c(OC)c1 (centres undefined) | 1.31
15 | CC(C)n1cnnc1CN(C)C(=O)c1cccnc1O | 2.1
16 | Cc1ccc(C(=O)N2CC[C@@]3(C[C@@H](NS(C)(=O)=O)CCO3)C2)s1 | -73.9
17 | COc1ccc(CN2CC[C@@H](N)[C@@H](OC)C2)cc1Cn1cncn1 | -3.7
18 | CCc1cnc(N2CC3(CCN(C(=O)c4ccoc4)C3)C2)nc1 | -8.37
19 | CCOc1cc(F)ccc1NC(=O)N(C)Cc1cnn(C)c1 | -17
20 | COCCOc1ccc(S(=O)(=O)Nc2cccc(O)c2F)cc1C | 27.7
21 | Cn1cc(CCC(=O)N2C[C@H]3CC[C@@H](C2)N(Cc2ccccn2)C3)cn1 | -1.95
22 | CCOC(=O)c1sc2ccsc2c1CNC(=O)COC | 1.51

Row | SMILES | cytotoxicity at 10 µM [%]
23 | Cc1cccnc1CN1CCCCC1c1ccn2ccnc2n1 (centres undefined) | 0.498
24 | O=S(=O)(N1CCN(CC2CC2)CC1)N1CCCC1c1ccco1 (centres undefined) | 1.24
25 | Cc1cccc(CN2C[C@@H]3CN(C(=O)C4CC=CC4)C[C@@H]3C2=O)n1 | 2
26 | COc1ccc(F)cc1CN1CCCC1Cn1nc(C)nc1C (centres undefined) | -2.41
27 | O=C(N[C@@H]1CCN(c2nccc3ccccc23)C[C@H]1O)c1cnccn1 | -6.71
28 | COCCN1CCC(NCc2cccc(C)c2)C1 (centres undefined) | 2.76
29 | O=C(NCCc1cccnc1)c1nc2c(s1)CCCN2C(=O)C1CC1 | -91.5
30 | COc1cc(C(=O)N2CCC3(CC2)Nc2ccccc2NC3=O)ccn1 | 0.701
31 | CCc1nc(C2CCCN2Cc2nnc(C3CC3)o2)no1 (centres undefined) | -13.2
32 | O=C(O)C1CN(c2cccc(F)c2)CCO1 (centres undefined) | -25.2
33 | COc1ccc(CNC(=O)N(C)CC(C)(C)O)cc1OC | 6.89
34 | CCOC(=O)[C@]12CCCN(Cc3nccs3)C[C@H]1CN(CCOC)C2 | 1.36
35 | O=C(CCSc1ccccc1)NCC1CCN(Cc2ccsc2)CC1 | -6.93
36 | CN(C)[C@@H]1C[C@@H](CO)N(C(=O)Nc2cccc(F)c2F)C1 | -0.103
37 | Cc1cccc(C(=O)N2CCc3c(CN(C)C)nn(C)c3C2)n1 | 3.61
38 | Cc1cnc(N2CCC3(CCN(Cc4csc(C)n4)C3=O)C2)nc1 (centres undefined) | -102
39 | CCOc1ncccc1C(=O)N1CCCC(c2nccn2CCOC)C1 (centres undefined) | -9.12
40 | Cc1cc(-c2cnc(N3CCCCCC3)nc2-c2cccnc2C)on1 | -8.75
41 | c1coc(-c2nnc(CN3CCCC(CN4CCCCCC4)C3)o2)c1 (centres undefined) | -10.5
42 | c1cnc(N2CCO[C@H]3[C@H](OCCN4CCOCC4)CC[C@@H]32)nc1 | -10.2
43 | Cc1ccsc1CNC(=O)N1CCC(Cc2cnn(C)c2)C1 (centres undefined) | -6.6
44 | CN(Cc1n[nH]c(=O)n1Cc1ccco1)S(C)(=O)=O | -1.25

Row | SMILES | cytotoxicity at 10 µM [%]
45 | CC(C)c1nc2c(n1C)CCN(Cc1cccc(C(N)=O)c1)C2 | -7.39
46 | CCCN(CC)Cn1ncc2cn(-c3ccccc3)nc2c1=O | 1.44
47 | Cc1cc(C)nc(N2CCC(C(=O)Nc3n[nH]c(C)n3)CC2)n1 | 8.78
48 | CC(C)C(=O)N1CCC2(CCN2CC2CC2)C1 (centres undefined) | 8.98
49 | Cc1ccc(C(=O)N2CCC(Oc3c(C)cccc3C)CC2)c(=O)[nH]1 | -2.51
50 | COCC(=O)N1CCC(Cc2nccnc2-c2c(C)n[nH]c2C)C1 (centres undefined) | -11.7
51 | CC1(C)Cc2ccccc2-c2nc(NCCO)[nH]c(=O)c21 | -5.46
52 | Cn1cccc1C(=O)NC(C)(C(N)=O)c1cccc(C(F)(F)F)c1 (centres undefined) | 3.61
53 | CC(C)Cc1cc(CNC(=O)c2cccc3c2OCC3)no1 | -47.9
54 | FC1(F)CCN(Cc2ccccn2)CC12CCN(c1cccnc1)C2 (centres undefined) | 25.5
55 | CCc1ccc(CN2CCCn3c(nc(Cn4ccnc4)cc3=O)C2)o1 | 4.29
56 | Cc1nccc(-c2ccccc2)c1C(=O)N1CCC2(CCCO2)CC1 | 2.34
57 | O=C(c1cc(C2CC2)on1)N1CCC(Oc2ncccc2Br)CC1 | 3.96
58 | Cc1cc2nc(CO[C@H]3CN(C)C[C@H]3F)[nH]c2cc1C | 2.78
59 | CS(=O)(=O)N1CCCCCC1C1CCN(Cc2nc(C3CC3)no2)CC1 (centres undefined) | -4.09
60 | Cc1ncsc1C(=O)N(C)Cc1cccnc1 | -5.57
61 | CCOCC1CN(S(=O)(=O)c2ccccc2)Cc2nccn2C1 (centres undefined) | -112
62 | Cc1cccc(-n2cc(C(=O)N3CCn4c(C)nnc4C3)nn2)c1 | -10.1
63 | O=C(CN1CCc2c(ncn2C2CC2)C1)NC1CC1 | 1.01
64 | Cc1ccc(CN2CCc3ncnc(-c4cccnc4)c3CC2)o1 | 1.06
65 | O=C(c1ccco1)N1CCc2ncc(CN3CCOCC3)n2CC1 | -78.7
66 | Cc1nccn1-c1ccc(CNC(=O)c2ccc([S+](C)[O-])cc2)cn1 (centres undefined) | -18.1

Row | SMILES | cytotoxicity at 10 µM [%]
67 | CCc1nccn1C1CCCN(C(=O)c2ccc(C(=O)NC)nc2)C1 (centres undefined) | -6.33
68 | CC(c1ccon1)N(C)C(=O)C1CCN(CC(N)=O)CC1 (centres undefined) | -4.83
69 | CC(C)Cc1nc(OCC(=O)O)c(C#N)c2c1CCCC2 | -6.14
70 | CCCS(=O)(=O)N1CCC2(CC(C(=O)NCc3cccnc3)=NO2)C1 (centres undefined) | -4.51
71 | Cc1ccc(-c2ccc(C(=O)NCCS(N)(=O)=O)c(F)c2)cc1 | 11.3
72 | O=C(CCc1nc(-c2cccnc2)no1)NCC1CCN(C2CC2)C1 (centres undefined) | 0.113
73 | CCS(=O)(=O)N1CCC2(CN(C(=O)c3cscn3)C2)C1 | 10.8
74 | COc1ccc(CN2CC3(CCNCC3)CCC2=O)c(F)c1F | 10.9
75 | COc1ccc(Nc2cc(C)nc(C)n2)cc1N1CCCC1=O | -2.19
76 | CCc1noc(C(C)N2CCN(CC(C)C)CC2)n1 (centres undefined) | -4.05
77 | CCNC(=O)c1cn(C(C)(C)C)c2ncccc12 | -1.28
78 | CCNC(=O)[C@@H]1C[C@@H](NC(=O)c2cnc[nH]c2=O)CN1Cc1ccsc1 | -6.94
79 | Cc1noc(C2CCCN2C(=O)C2CCC2)n1 (centres undefined) | -12.4
80 | Cc1nc(C(C)Nc2nc3c(s2)c(C)nn3C)n[nH]1 (centres undefined) | 10.2
81 | CC(=O)Nc1ccc([C@@H](O)[C@H]2COCC(=O)N2CC(C)C)cc1 | -6.6
82 | CN(CC(=O)N1CCC(OCc2cccnc2)CC1)c1ccccc1 | 7.56
83 | Cc1csc(NC(=O)CN2CCCC(Cn3nc(C)nc3C)C2)n1 (centres undefined) | -3.95
84 | Cc1cc(C2CCCN(C(=O)c3ccc(C)[nH]c3=O)C2)n[nH]1 (centres undefined) | -5.65
85 | c1cncc(CN2Cc3nccn3CC(Cn3cncn3)C2)c1 (centres undefined) | -136
86 | Cc1noc(C)c1CC(=O)NCC(C)N1CCOCC1 (centres undefined) | -52
87 | COCCn1/c(=N\C(=O)CN(C)S(C)(=O)=O)sc2cccc(F)c21 | -11.5
88 | CN1CC(C(=O)NCCc2ccn(-c3ccc(F)cc3)n2)CC1=O (centres undefined) | 3.38

Row | SMILES | cytotoxicity at 10 µM [%]
89 | CN(Cc1cccnc1)[C@@H]1CN(C(=O)c2ccco2)[C@@H]2CCCO[C@H]12 | -108
90 | O=c1n(Cc2ccc(C(F)(F)F)cc2)nc2ncccn12 | -4.06
91 | Cc1ccc(NCc2cnc3n2CCN(c2ncccn2)CC3)nn1 | 7.31
92 | CN(C)C(=O)N1CCN(C(=O)Nc2nc(-c3ccccc3)ns2)CC1 | -136
93 | O=C(Nc1c(N2CCCC2)cccc1N1CCCC1)c1ccccn1 | -25.7
94 | CNc1cc(C)nc(N2C[C@H](NC(=O)C3CCOCC3)[C@@H](C3CC3)C2)n1 | 4.41
95 | Cc1nc(Nc2nnc(C)s2)cc(C2CCCN2C2CCCC2)n1 (centres undefined) | -16.7
96 | O=C(N[C@@H]1CCN(C(=O)c2cc[nH]c2)C[C@H]1O)c1ccccn1 | 5.89
97 | O=C(NCC(O)c1ccc(F)cc1F)c1cccnc1O (centres undefined) | 7.58
98 | CC(C)c1noc(C(C)Nc2nccc(CCC(F)(F)F)n2)n1 (centres undefined) | 2.08
99 | Cc1cc(CN(C)C(=O)NCC(C)N2CCc3ccccc32)no1 (centres undefined) | -5.43
100 | Cc1cc(CNc2nccc(N)n2)c2[nH]c(C)c(C)c2c1 | -1.86
101 | CCc1[nH]ncc1C(=O)N1CCCC(n2nc(C)nc2C)C1 (centres undefined) | -6.02
102 | CC1=N[C@@]2(CC[C@@H]3CN(S(=O)(=O)CC(C)C)C[C@@H]32)C(=O)N1C | -84.6
103 | CN1N=C(C(=O)N2CCCC(CCc3c(F)cccc3F)C2)CCC1=O (centres undefined) | -7.41
104 | CCN(CC)S(=O)(=O)c1ccc(C(=O)NC(C)(C#N)C2CC2)cc1 (centres undefined) | -5.77
105 | CN(Cc1cccs1)S(=O)(=O)c1ccc(C(F)(F)F)nc1 | -5.68
106 | Cn1cc(-c2cc(C(=O)N3CCOCC3)c3ccc(F)cc3n2)cn1 | 1.5
107 | CC(C)C(=O)N1Cc2ccccc2CC2(CCCCN2C)C1 (centres undefined) | 9.15
108 | Cn1nccc1-c1cccc(CC2CCN(S(C)(=O)=O)C2)n1 (centres undefined) | 4.54
109 | O=C(CCc1ccccc1)NCC1CCN(Cc2cccs2)CC1 | -2.68
